Assay results as given in PMC2819108 (Bioorganic & medicinal chemistry, 2009).

Experiments:
[1] = system: 54 human cancer cell lines; assay: NCI human cancer cell proliferation assay; assay type: cell-based; conditions: 48 h, read-out: GI50 in 16 of the 54 cell lines
Procedure, shortened: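 The NCI human tumour cell line panel was exposed to test compound at five concentrations in 10-fold serial dilution for 48 h. Growth inhibition was read as total cell protein by sulforhodamine B assay. GI50 was calculated from log dose-response curves.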

rat thoracic aorta rings = assay: Aortic ring assay; conditions: 5 μM; day 6; Fig. 5
Procedure, shortened: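 Thoracic aortas from normal 1–2-month-old rats were excised into ice-cold PBS, cleaned of fibroadipose tissue, and cut into 1–1.5 mm cross-sections. Sections were washed five times in PBS, embedded in Matrigel on coverslips, and held 15 min at 37 °C, 5% CO2. EBM2 containing test compound (1–100 µM) was then added. Sprouting was examined on day 6 against an untreated control.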

A-10 cells = assay: Loss of microtubules in A-10 cells; assay type: cell-based; conditions: 20 μM compound; Fig. 2
[2] = system: HUVEC (human umbilical vein endothelial cells); assay: Angiogenesis assay in vitro; assay type: cell-based; conditions: 1 μM; 16 h treatment; Fig. 4
Procedure, shortened: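 HUVEC (1×10^5 cells) seeded on Matrigel in EBM-2 medium and treated with the test compound over several dose ranges (figure panels: 1 and 10 µM, with untreated control). Tube formation was observed after 16 h of treatment.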

MCF-7 cells = assay: Cell cycle assay; assay type: cell-based, human; conditions: up to 5 μM; 48 h treatment; Fig. 3
Procedure, shortened: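 MCF-7 cells at 2×10^5 cells/ml were seeded in DMEM with 5% fetal calf serum and left overnight at 37 °C to attach. Different concentrations of test compound were then added. After 48 h of treatment, cell-cycle distribution was measured by flow cytometry.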

[3] = system: MCF-7 human breast carcinoma cells; assay: MCF-7 cell proliferation assay; assay type: cell-based; conditions: relative to CA-4

SMILES	GI50 [1]	functional angiogenesis in aortic ring assay (sprout formation) (rat thoracic aorta rings)	effect on interphase microtubule network of A-10 cells (A-10 cells)	HUVEC tube formation [2]	effect on MCF-7 cell cycle (G2/M phase arrest) (MCF-7 cells)	fold less active than CA-4 as inhibitor of MCF-7 cell growth [3]
COc1ccc(/C=C/C(=O)c2cc(OC)c(OC)c(OC)c2)cc1B(O)O [compound 4, 2-Methoxy-5-[(1E)-3-oxo-3-(3,4,5-trimethoxyphenyl)prop-1-en-1-yl]boronic acid]	10 to 200 nM	dramatically inhibited functional angiogenesis	extensive thinning of the network of microtubules	significantly inhibited the tube formation	did not cause significant G2/M phase arrest	–
COc1ccc(/C=C/C(=O)c2cc(OC)c(OC)c(OC)c2)cc1O [compound 6, (2E)-3-(3-Hydroxy-4-methoxyphenyl)-1-(3,4,5-trimethoxyphenyl) prop-2-en-1-one]	–	–	complete disappearance of the microtubule network	–	–	3–4 fold
